{
  "source": "ChEMBL document CHEMBL4715734",
  "about": "“Discovery of the Potent and Selective M1 PAM-Agonist N-[(3R,4S)-3-Hydroxytetrahydro-2H-pyran-4-yl]-5-methyl-4-[4-(1,3-thiazol-4-yl)benzyl]pyridine-2-carboxamide (PF-06767832): Evaluation of Efficacy and Cholinergic Side Effects” (J Med Chem, 2016)",
  "key": {"[1]": {"target": "T1, Muscarinic acetylcholine receptor M1 (Homo sapiens) (UniProt P11229)", "T1 sequence (whole entry)": "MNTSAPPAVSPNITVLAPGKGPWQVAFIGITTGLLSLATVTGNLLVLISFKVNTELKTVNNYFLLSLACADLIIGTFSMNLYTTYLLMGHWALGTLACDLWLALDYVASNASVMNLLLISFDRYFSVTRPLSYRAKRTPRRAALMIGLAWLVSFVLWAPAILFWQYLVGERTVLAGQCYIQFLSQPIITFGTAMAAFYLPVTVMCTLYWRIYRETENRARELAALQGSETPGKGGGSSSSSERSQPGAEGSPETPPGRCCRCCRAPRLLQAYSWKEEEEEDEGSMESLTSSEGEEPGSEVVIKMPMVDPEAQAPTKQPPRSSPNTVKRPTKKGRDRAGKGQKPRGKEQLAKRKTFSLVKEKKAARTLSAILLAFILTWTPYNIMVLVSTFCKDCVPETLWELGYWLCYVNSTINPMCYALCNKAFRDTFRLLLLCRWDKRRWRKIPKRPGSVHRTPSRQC", "experiment": "Binding affinity to human muscarinic M1 receptor stably expressed in CHO cells assessed as increase in intracellular calcium level by measuring binding constant measured after 10 mins by Fluo-8AM dye based FLIPR TETRA method", "type": "cell-based", "conditions": "filed as positive allosteric modulator; call rule not given here"}, "[2]": {"experiment": "Toxicity in dog assessed as salivation at 5 mg/kg, po using spray-dried dispersion formulation", "type": "organism-based, Canis lupus familiaris", "conditions": "in vivo"}, "[3]": {"experiment": "Fraction unbound in rat brain", "type": "ADME, cell-free"}, "[4]": {"experiment": "Toxicity in male rat assessed as increase in body weight at 10 mg/kg, po administered for 14 days", "type": "organism-based", "conditions": "in vivo, 336 h, time 14 day", "procedure,_shortened": "(§1)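 Two-week repeat-dose toxicity study in rats. Oral dosing in 0.5% methylcellulose at 3, 10, 30 (males)/15 (females) mg/kg, N=4/sex/dose. Food intake, body weight gain and histopathology were assessed.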"}, "[5]": {"experiment": "Toxicity in dog at 1 mg/kg, po using spray-dried dispersion formulation", "type": "organism-based, Canis lupus familiaris", "conditions": "in vivo"}, "[6]": {"experiment": "Toxicity in rat at 3 mg/kg, po administered for 14 days", "type": "organism-based", "conditions": "in vivo, 336 h, time 14 day", "procedure,_shortened": "as §1"}, "[7]": {"experiment": "Toxicity in dog assessed as induction of mucoid feces at 15 mg/kg, po using spray-dried dispersion formulation", "type": "organism-based, Canis lupus familiaris", "conditions": "in vivo"}, "[8]": {"experiment": "Clearance in dog at 0.1 mg/kg, iv administered as single bolus dose", "type": "ADME, organism-based, Canis lupus familiaris", "conditions": "in vivo"}, "[9]": {"target": "T2, Muscarinic acetylcholine receptor M1 (Homo sapiens, UniProt P11229)", "T2 sequence (P11229 whole entry)": "T1 sequence (whole entry)", "experiment": "Partial agonist activity at human muscarinic M1 receptor stably expressed in CHO cells assessed as increase in intracellular calcium level measured after 10 mins by Fluo-8AM dye based FLIPR TETRA method", "type": "functional, cell-based"}, "[10]": {"experiment": "fAUC (0 to 24 hrs) in dog at 5 mg/kg, po using spray-dried dispersion formulation", "type": "ADME, organism-based, Canis lupus familiaris", "conditions": "in vivo"}, "[11]": {"experiment": "fAUC (0 to 24 hrs) in dog at 15 mg/kg, po using spray-dried dispersion formulation", "type": "ADME, organism-based, Canis lupus familiaris", "conditions": "in vivo"}, "[12]": {"experiment": "Permeability of compound in MDCKII-LE cells", "type": "ADME, cell-based, Canis lupus familiaris", "conditions": "dog, MDCK; read-out: permeability"}, "[13]": {"experiment": "Oral bioavailability in rat at 0.5 mg/kg", "type": "ADME, organism-based", "conditions": "in vivo"}, "[14]": {"experiment": "Fraction unbound in cynomolgus monkey plasma", "type": "ADME, cell-free, Macaca fascicularis"}, "[15]": {"experiment": "In vivo positive allosteric modulation of muscarinic M1 receptor in CD1 mouse assessed as increase in ACh-induced IP-1 levels in […] tissue at 10 mg/kg, sc measured after 2 hrs by HTRF assay relative to baseline", "type": "functional", "procedure,_shortened": "(§2)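 Given sc as a solution in 5/15/80 DMSO/Solutol/water. Striatal IP1 was read 2 h after dosing and expressed as fold increase over baseline. Compound levels were measured in striatal tissue at 2 h (N=5/dose). Each animal's fold increase was plotted against its unbound brain concentration.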"}, "[16]": {"experiment": "Clearance in rat at 1 mg/kg, iv administered as single bolus dose", "type": "ADME, organism-based", "conditions": "in vivo"}, "[17]": {"experiment": "Toxicity in dog assessed as salivation at 3 mg/kg, po using spray-dried dispersion formulation", "type": "organism-based, Canis lupus familiaris", "conditions": "in vivo"}, "[18]": {"experiment": "fAUC (0 to 24 hrs) in rat at 3 mg/kg, po administered for 14 days", "type": "ADME, organism-based", "conditions": "in vivo, 336 h, time 14 day", "procedure,_shortened": "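2-week repeat oral dosing in rats, 0.5% methylcellulose formulation; N=4/sex/dose; doses 3, 10, 30 (males)/15 (females) mg/kg; unbound exposures reported per dose and sex.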"}, "[19]": {"experiment": "Toxicity in dog assessed as induction of soft stool at 45 mg/kg, po using spray-dried dispersion formulation measured after 45 mins", "type": "organism-based, Canis lupus familiaris", "conditions": "in vivo, 0.75 h"}, "[20]": {"experiment": "Toxicity in dog assessed as emesis at 5 mg/kg, po using spray-dried dispersion formulation", "type": "organism-based, Canis lupus familiaris", "conditions": "in vivo", "procedure,_shortened": "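Dogs received single escalating oral doses as a spray-dried dispersion (10% drug loading with HPMCAS-M). The dispersion was suspended in 0.5 wt% methylcellulose/0.5 wt% HPMCAS in 20 mM tris buffer, pH 7.4. One dog per sex per dose was used, and clinical signs were recorded.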"}, "[21]": {"target": "T3, Muscarinic acetylcholine receptor M4 (Homo sapiens, UniProt P08173)", "T3 sequence (P08173 whole entry)": "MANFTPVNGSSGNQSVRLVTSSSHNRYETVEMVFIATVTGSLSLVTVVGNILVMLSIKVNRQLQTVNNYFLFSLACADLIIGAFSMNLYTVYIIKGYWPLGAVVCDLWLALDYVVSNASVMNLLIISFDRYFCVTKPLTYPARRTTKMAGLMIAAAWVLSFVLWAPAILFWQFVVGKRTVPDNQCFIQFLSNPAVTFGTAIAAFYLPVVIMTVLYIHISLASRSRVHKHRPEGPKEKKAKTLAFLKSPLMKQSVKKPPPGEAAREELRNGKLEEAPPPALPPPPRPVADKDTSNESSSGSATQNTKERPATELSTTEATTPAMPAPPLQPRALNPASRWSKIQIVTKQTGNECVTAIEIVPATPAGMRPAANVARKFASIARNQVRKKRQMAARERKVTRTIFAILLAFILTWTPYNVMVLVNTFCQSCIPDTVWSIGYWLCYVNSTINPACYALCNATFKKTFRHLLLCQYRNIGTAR", "experiment": "Agonist activity at human recombinant muscarinic M4 receptor stably expressed in HEK cells assessed as increase in cAMP accumulation up to 10 uM measured after 10 mins by GloSensor cAMP Assay", "type": "cell-based"}, "[22]": {"experiment": "Unbound plasma concentration in scopolamine-induced Wistar rat model at 0.32 mg/kg, po measured after 1 hr", "type": "ADME, organism-based", "conditions": "in vivo", "procedure,_shortened": "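Plasma sampled 1 h after oral dosing in satellite animals (N=2/dose) given the same dosing solution as the water-maze study (suspension in 0.5% methylcellulose in water); unbound concentration reported as the group average.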"}, "[23]": {"experiment": "In vivo positive allosteric modulation of muscarinic M1 receptor in CD1 mouse assessed as increase in ACh-induced IP-1 levels in […] tissue at 1 mg/kg, sc measured after 2 hrs by HTRF assay relative to baseline", "type": "functional", "procedure,_shortened": "as §2"}, "[24]": {"experiment": "Toxicity in dog assessed as salivation at 15 mg/kg, po using spray-dried dispersion formulation", "type": "organism-based, Canis lupus familiaris", "conditions": "in vivo"}, "[25]": {"experiment": "Half-life in rat at 0.5 mg/kg, po or 1 mg/kg, iv", "type": "ADME, organism-based", "conditions": "in vivo"}, "[26]": {"experiment": "Lipophilicity, log D of compound", "type": "physicochemical", "conditions": "octanol/water"}},
  "data": [
    {"smiles": "Cc1cnc(C(=O)N[C@H]2CCOC[C@@H]2O)cc1Cc1ccc(-c2cscn2)cc1", "values": [
      {"measurement": "Kb", "setting": "[1]", "value": 5, "unit": "µM"},
      {"measurement": "Activity", "setting": "[2]", "value": "Toxic"},
      {"measurement": "Fu", "setting": "[3]", "value": 4, "unit": "%"},
      {"measurement": "Activity", "setting": "[4]", "value": "Non-Toxic"},
      {"measurement": "Activity", "setting": "[5]", "value": "Non-Toxic"},
      {"measurement": "Activity", "setting": "[6]", "value": "Non-Toxic"},
      {"measurement": "Activity", "setting": "[7]", "value": "Toxic"},
      {"measurement": "clearance", "setting": "[8]", "value": 2.73, "unit": "mL/min/kg"},
      {"measurement": "EC50", "setting": "[9]", "value": "≥ 3.9", "unit": "µM"},
      {"measurement": "fAUC", "setting": "[10]", "value": 5.861, "unit": "µM·h"},
      {"measurement": "fAUC", "setting": "[11]", "value": 7.765, "unit": "µM·h"},
      {"measurement": "Papp", "setting": "[12]", "value": 22, "unit": "×10⁻⁶ cm/s"},
      {"measurement": "bioavailability", "setting": "[13]", "value": 112, "unit": "%"},
      {"measurement": "Fu", "setting": "[14]", "value": 3.2, "unit": "%"},
      {"measurement": "fold change (FC)", "setting": "[15]", "value": 42},
      {"measurement": "clearance", "setting": "[16]", "value": 3.29, "unit": "mL/min/kg"},
      {"measurement": "Activity", "setting": "[17]", "value": "Toxic"},
      {"measurement": "fAUC", "setting": "[18]", "value": 1.856, "unit": "µM·h"},
      {"measurement": "Activity", "setting": "[19]", "value": "Toxic"},
      {"measurement": "Activity", "setting": "[20]", "value": "Toxic"},
      {"measurement": "Activity", "setting": "[21]", "value": "Not Active"},
      {"measurement": "Cp(f)", "setting": "[22]", "value": 3.7, "unit": "nM"},
      {"measurement": "fold change (FC)", "setting": "[23]", "value": 2},
      {"measurement": "Activity", "setting": "[24]", "value": "Toxic"},
      {"measurement": "half-life", "setting": "[25]", "value": 5.58, "unit": "h"},
      {"measurement": "logD", "setting": "[26]", "value": 2.2}
    ]}
  ]
}
